Laboratory results taken from publication PMC3819402 (Journal of medicinal chemistry, 2013).
“Also recorded” adds a separate entry of the source. Like-named read-outs stand apart in the source and are kept apart here.

How the values were obtained:
SK-MEL-28 = assay: In vitro cytotoxicity, SK-MEL-28; type: cell-based; details: Homo sapiens, SK-MEL-28, 96 h, read-out: IC50 (GI50) SK-MEL-28
In short: (§1)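 Tumour cell lines were grown in DMEM or RPMI with 10% FBS and penicillin-streptomycin, then plated in twelve-well dishes. Test compound was added 24 h later at various concentrations. After 96 h, viable cells were counted by trypan blue exclusion from duplicate wells.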

MCF-7 = assay: In vitro cytotoxicity, MCF-7; type: cell-based; details: Homo sapiens, MCF7, 96 h, read-out: IC50 (GI50) MCF-7
In short: as §1

SK BR-3 = assay: In vitro cytotoxicity, SK BR-3; type: cell-based; details: Homo sapiens, SK-BR-3, 96 h, read-out: IC50 (GI50) SK BR-3
In short: as §1

N417 = assay: In vitro cytotoxicity, N417; type: cell-based; details: Homo sapiens, N417, 96 h, read-out: IC50 (GI50) N417
In short: as §1

RF-1 = assay: In vitro cytotoxicity, RF-1; type: cell-based; details: Homo sapiens, RF1, 96 h, read-out: IC50 (GI50) RF-1
In short: as §1

H80 = assay: In vitro cytotoxicity, H80; type: cell-based; details: Homo sapiens, 96 h, read-out: IC50 (GI50) H80
In short: as §1

MES-SA = assay: In vitro cytotoxicity, MES-SA; type: cell-based; details: Homo sapiens, 96 h, read-out: IC50 (GI50) MES-SA
NAMALWA = assay: In vitro cytotoxicity, NAMALWA; type: cell-based; details: Homo sapiens, 96 h, read-out: IC50 (GI50) NAMALWA
In short: as §1

HCT116 = assay: In vitro cytotoxicity, HCT116; type: cell-based; details: Homo sapiens, HCT-116, 96 h, read-out: IC50 (GI50) HCT116
In short: as §1

H187 = assay: In vitro cytotoxicity, H187; type: cell-based; details: Homo sapiens, NCI-H187, 96 h, read-out: IC50 (GI50) H187
In short: as §1

RF-48 = assay: In vitro cytotoxicity, RF-48; type: cell-based; details: Homo sapiens, RF48, 96 h, read-out: IC50 (GI50) RF-48
In short: as §1

MIAPaCa2 = assay: In vitro cytotoxicity, MIAPaCa2; type: cell-based; details: Homo sapiens, MIA PaCa-2, 96 h, read-out: IC50 (GI50) MIAPaCa2
In short: as §1

DU145 = assay: In vitro cytotoxicity, DU145; type: cell-based; details: Homo sapiens, DU-145, 96 h, read-out: IC50 (GI50) DU145
LNCAP = assay: In vitro cytotoxicity, LNCAP; type: cell-based; details: Homo sapiens, 96 h, read-out: IC50 (GI50) LNCAP
In short: as §1

PC3 = assay: In vitro cytotoxicity, PC3; type: cell-based; details: Homo sapiens, PC-3, 96 h, read-out: IC50 (GI50) PC3
In short: as §1

BT20 = assay: In vitro cytotoxicity, BT20; type: cell-based; details: Homo sapiens, BT-20, 96 h, read-out: IC50 (GI50) BT20
In short: as §1

T47D = assay: In vitro cytotoxicity, T47D; type: cell-based; details: Homo sapiens, 96 h, read-out: IC50 (GI50) T47D
In short: as §1

HCT15 = assay: In vitro cytotoxicity, HCT15; type: cell-based; details: Homo sapiens, HCT-15, 96 h, read-out: IC50 (GI50) HCT15
In short: as §1

SKOV3 = assay: In vitro cytotoxicity, SKOV3; type: cell-based; details: Homo sapiens, SK-OV-3, 96 h, read-out: IC50 (GI50) SKOV3
In short: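 Tumour cells grown in DMEM or RPMI with 10% fetal bovine serum and 1 unit/mL penicillin-streptomycin, plated in twelve-well dishes, then dosed 24 h later with test compound at various concentrations. After 96 h, viable cells counted in duplicate wells by trypan blue exclusion.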

DAUDI = assay: In vitro cytotoxicity, DAUDI; type: cell-based; details: Homo sapiens, 96 h, read-out: IC50 (GI50) DAUDI
In short: as §1

MOLT-4 = assay: In vitro cytotoxicity, MOLT-4; type: cell-based; details: Homo sapiens, MOLT-4, 96 h, read-out: IC50 (GI50) MOLT-4
In short: as §1

MES-SA / DX5 = assay: Cytotoxicity in multidrug-resistant subline MES-SA/DX5; type: cell-based, human; details: all three pairs of sensitive and drug-resistant cancer cells
DU145 cells [1] = assay: Cell cycle progression by flow cytometry; type: cell-based, human; details: 24 h, propidium iodide
In short: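 DU145 cells were grown in DMEM with 10% FBS and penicillin-streptomycin, then treated 24 h after plating. Harvest was 24 h after treatment, pooling trypsinised and non-attached cells. Cells were PBS-washed and fixed in ice-cold 70% ethanol for at least 24 h. They were stained with propidium iodide plus RNase A (0.5 mg) for 30 min at 37 °C, run on a FACScan, and analysed for cell-cycle distribution.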

DU145 cells [2] = assay: Fluorescent tubulin staining, mitotic spindle; type: cell-based, human; details: 24 h exposure; 25 nM in Figure 2
DU145 cells [3] = assay: PARP cleavage western blot, tumor cells; type: cell-based, human; details: tumor cell line
In short: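 DU145 cells in 100 mm plates were treated 24 h after plating with DMSO or increasing concentrations of test compound, then collected at set time points. Frozen pellets were lysed in 0.1% Triton X-100 buffer with protease inhibitors. Equal protein was run on 10% SDS-PAGE and moved to nitrocellulose. The blot was probed with anti-PARP antibody and IRDye 800 secondary, then scanned on Odyssey for PARP cleavage.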

[4] = test system: purified bovine brain tubulin; assay: In vitro tubulin polymerization; type: biochemical; details: 10 μM, 37 °C, absorbance at 340 nm over 40 min
[5] = biological target: porcine brain tubulin (vinblastine binding site) (Sus scrofa, UniProt P02550+P02554); assay: Competitive mass spectrometry binding assay, vinblastine site; details: vinblastine 1.2 μM, no GTP; competitor 0.1–100 μM
[6] = biological target: porcine brain tubulin, preformed microtubules (paclitaxel binding site) (Sus scrofa, UniProt P02550+P02554); assay: Competitive mass spectrometry binding assay, paclitaxel site; details: paclitaxel 1.2 μM, 1 mM GTP, competitor 0.1–100 μM
tubulin in DU145 cells = assay: In vivo; type: cell-based, human; details: for polymerized versus soluble tubulin in cells: 24 h treatment
MIA-PaCa-2 cells = assay: Soft agar assay; type: cell-based, human; details: three weeks of growth
HepG2 cells = assay: Cytotoxicity to HepG2; type: cell-based; details: 4 h exposure, Alamar Blue
various tumor cell lines = assay: Cytotoxicity across a wide spectrum of cancer cell lines; type: cell-based; details: Homo sapiens, read-out: IC50 values across tumor cell lines of Table 3
In short: as §1

normal cell line = assay: PARP cleavage, normal cell line; type: cell-based; details: data not shown
[7] = test system: BT20 human breast tumor xenograft; assay: Nude mouse xenograft assay

In the case of `O=c1cc[nH]c(=S)[nH]1` [2-thiouracil, 2-Thiouracil, reference compound], the “LD50 to Caco-2 cells” value (Caco-2 cells; human, Caco-2, 1 h) is reported as > 1000 µM.
With `COc1ccc(NS(=O)(=O)/C=C/c2c(OC)cc(OC)cc2OC)cc1` [6i, (E)-N-(4-Methoxyphenyl)-2-(2′,4′,6′-trimethoxyphenyl)ethenesulfonamide] the IC50 (SK-MEL-28) was 50 nM, the IC50 (MCF-7) was 50 nM and the IC50 (SK BR-3) was 50 nM. For the same molecule, the IC50 (N417) was 50 nM, the IC50 (RF-1) was 50 nM and the IC50 (H80) was 100 nM. The IC50 (MES-SA) was 50 nM and the IC50 (NAMALWA) was 100 nM.
Molecule `COc1cc(OC)c(/C=C/S(=O)(=O)Nc2ccc(OC)c(O)c2)c(OC)c1` [6p, (E)-N-(3-Hydroxy-4-methoxyphenyl)-2-(2′,4′,6′-trimethoxyphenyl)ethenesulfonamide] has an IC50 (HCT116) of 10 nM, an IC50 (H187) of 10 nM and an IC50 (N417) of 10 nM. For the same molecule, the IC50 (RF-48) was 10 nM, the IC50 (RF-1) was 10 nM and the IC50 (MIAPaCa2) was 10 nM.
`COc1cc(OC)c(/C=C/S(=O)(=O)Nc2ccc(OC)c(N)c2)c(OC)c1` [6t, (E)-N-(3-Amino-4-methoxyphenyl)-2-(2′,4′,6′-trimethoxyphenyl)ethenesulfonamide] was tested, and the IC50 (DU145) was 8 nM, the IC50 (LNCAP) was 8 nM and the IC50 (PC3) was 8 nM. The IC50 (SK-MEL-28) was 8 nM, the IC50 (BT20) was 8 nM and the IC50 (T47D) was 8 nM. For the same molecule, the IC50 (HCT15) was 8 nM, the IC50 (SKOV3) was 8 nM and the IC50 (NAMALWA) was 8 nM. For the same molecule, the IC50 (DAUDI) was 8 nM, the IC50 (MOLT-4) was 8 nM and the resistance factors (MES-SA / DX5) was < 2. The cell cycle distribution (DU145 cells [1]; 0.005 μM) was “accumulated in the G2/M phase”, the cell cycle distribution (DU145 cells [1]; 0.02 μM) was “a majority of cells showed G2/M arrest” and the “effect on microtubule cytoskeleton / mitotic spindle” value (DU145 cells [2]) was “complete depolymerization of the microtubule cytoskeleton”. For the same molecule, the PARP cleavage (DU145 cells [3]) was “Full length PARP gets cleaved”, the tubulin polymerization [4] was “completely inhibit tubulin polymerization” and the “competition with vinblastine binding to tubulin” value [5] was “did not compete”. For the same molecule, the “competition with paclitaxel binding to tubulin” value [6] was “did not compete”, the “polymerized versus soluble tubulin in cells” value (tubulin in DU145 cells) was “concentration-dependent depolymerization of tubulin; also recorded: completely inhibits the polymerization of tubulin” and the “tubulin depolymerization in paclitaxel pre-treated cells” value (tubulin in DU145 cells; paclitaxel 24 h, then compound 4 h) was “effective at depolymerizing paclitaxel induced polymerized tubulin”. For the same molecule, the “anchorage-independent growth in soft agar” value (MIA-PaCa-2 cells) was “inhibition of anchorage-independent growth of tumor cells in a dose dependent manner”, the “LD50 to HepG2 cells” value (HepG2 cells) was >1000 µM and the IC50 (various tumor cell lines) was 3 to 10 nM. The “PARP cleavage in normal cell line” value (normal cell line) was “no PARP cleavage”, the “LD50 to Caco-2 cells” value (Caco-2 cells; one hour incubation, Alamar Blue) was >1000 µM and the “tumor growth in xenograft” value ([7]; 20 mg/kg IP every other day, 6 injections, female nude mice) was “readily inhibited tumor growth”. The body weight ([7]; 20 mg/kg IP, xenograft study) was “no body weight loss of more than 10%; also recorded: no reduction in body weight”.
`COc1cc(OC)c(/C=C/S(=O)(=O)Nc2ccc(OC)c(NCC(=O)O)c2)c(OC)c1` [25a, (E)-2-(2-Methoxy-5-(2-(2′,4′,6′-trimethoxyphenyl)vinylsulfonamido)phenylamino)acetic acid] was tested, and the tubulin polymerization [4] was “completely inhibit tubulin polymerization”.
`COc1cc(OC)c(/C=C/S(=O)(=O)Nc2ccc(OC)c(NC(C)(C)C(=O)O)c2)c(OC)c1` [25c, (E)-2-(2-Methoxy-5-(2-(2′,4′,6′-trimethoxyphenyl)vinylsulfonamido)phenylamino)-2-methylpropanoic acid] showed an IC50 (N417) of 30 nM, an IC50 (DAUDI) of 30 nM and an IC50 (MOLT-4) of 30 nM. The resistance factors (MES-SA / DX5) was < 2 and the tubulin polymerization [4] was “completely inhibit tubulin polymerization”.
For `CC(=O)O[C@H]1C(=O)[C@@]2(C)[C@H]([C@H](OC(=O)c3ccccc3)[C@]3(O)C[C@H](OC(=O)[C@H](O)[C@@H](NC(=O)c4ccccc4)c4ccccc4)C(C)=C1C3(C)C)[C@]1(OC(C)=O)CO[C@@H]1C[C@@H]2O` [Paclitaxel, reference compound], the tubulin polymerization [4] was “strong increase in turbidity” and the “polymerized versus soluble tubulin in cells” value (tubulin in DU145 cells) was “induced a shift from soluble to polymerized tubulin”.
`CC(=O)O[C@@]12CO[C@@H]1C[C@H](O)[C@@]1(C)C(=O)[C@H](O)C3=C(C)[C@@H](OC(=O)[C@H](O)[C@@H](NC(=O)OC(C)(C)C)c4ccccc4)C[C@@](O)([C@@H](OC(=O)c4ccccc4)[C@H]21)C3(C)C.O.O.O` [docetaxel, reference compound] was tested, and the “competition with paclitaxel binding to tubulin” value [6] was “effectively competed”.
With `COC(=O)Nc1nc2cc(C(=O)c3cccs3)ccc2[nH]1` [nocodazole, Nocodazole, reference compound] the tubulin polymerization [4] was “completely inhibit tubulin polymerization”.
In the case of `CC[C@]1(O)C[C@H]2CN(CCc3c([nH]c4ccccc34)[C@@](C(=O)OC)(c3cc4c(cc3OC)N(C=O)[C@H]3[C@@](O)(C(=O)OC)[C@H](OC(C)=O)[C@]5(CC)C=CCN6CC[C@]43[C@@H]65)C2)C1` [vincristine, reference compound], the “competition with vinblastine binding to tubulin” value [5] is reported as “effectively competed”.
